Calls of active or inactive are those of the source. The calls are words filed in the database; no cut-off is given here.

By inhibition is commonly meant the share of the control response that was lost under treatment. For orientation: IC50 means the concentration that inhibits the measured activity by half. One may read the EC50 as the midpoint of the concentration-response curve. The term LD50 denotes the dose at which mortality reaches 50%.

Data set [1] has as its target T1, hERG (KCNH2) (Homo sapiens, UniProt Q12809). Nature of the data set: Inhibition of human ERG expressed in CHO cells at 20 uM by patch clamp assay relative to control. It is filed as cell-based. The conditions noted are these: CHO cells that express hERG. A general note: The patch-clamp technique gives a direct electrical read-out from membranes.
Data set [2] concerns L02. The data set can be described thus: Inhibition of cellular glucose output in dexamethasone-induced insulin resistant human L02 cells assessed as insulin-stimulated glucose uptake at 10 uM preincubated for 24 hrs followed by insulin stimulation measured after 24 hrs by glucose oxidase method (reference value: 4.5 +/- 0.7%). It is filed as functional. On the set-up: scale not given: the % may be the effect or the level left.

Data set [3] deals with T1, hERG (KCNH2). Nature of the data set: Inhibition of human ERG expressed in CHO cells at 5 uM by patch clamp assay relative to control. The data set is classed as cell-based. The conditions noted are these: CHO cells that express hERG.
For data set [4], the system named is Platelet. Nature of the data set: Antiplatelet activity in platelet rich plasma (unknown origin) assessed as inhibition of arachidonic acid-induced platelet aggregation. It is filed as functional, cell-based.
Data set [5] has as its system Mus musculus. Nature of the data set: Effect on lipid metabolism in spontaneous db/db BKS.Cg-Dock7m +/+ Leprdb/J mouse assessed as increase in serum HDL level at 27 umol/kg, po administered as daily dose via gavage for 18 days. The data set is classed as functional, organism-based. The essentials: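 db/db mice were gavaged daily for 18 days in 0.5% CMC-Na (n=8 per group), with a vehicle model group. On day 19, blood was collected and serum prepared by centrifugation. Serum triglyceride and HDL were then measured.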

For data set [6], the target named is T1, hERG (KCNH2). The data set can be described thus: Inhibition of human ERG expressed in CHO cells at 10 uM by patch clamp assay relative to control. The data set is classed as cell-based. Particulars: CHO cells that express hERG.
Data set [7] has as its target T1, hERG (KCNH2). The data set can be described thus: Inhibition of human ERG expressed in CHO cells at 2.5 uM by patch clamp assay relative to control. The conditions noted are these: CHO cells that express hERG. It is filed as cell-based.
The subject of data set [8] is 3T3-L1. Nature of the data set: Induction of insulin-stimulated 2-NBDG uptake in TNF-alpha-induced insulin resistant mouse 3T3L1 cells preincubated for 48 hrs followed by 2-NBDG addition measured after 30 mins in presence of insulin by fluorescence assay. The data set is classed as functional, cell-based. The essentials:
(§1)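 Day-8 differentiated 3T3-L1 adipocytes received TNF-α (4 ng/mL) daily for 4 days. They were pretreated in triplicate for 48 h (C-PTIO 20 μM where indicated), then given 100 μM 2-NBDG at 37 °C for 30 min in the dark, with or without insulin. After KRP washes, fluorescence was read at Ex/Em 485/515 nm. Three experiments, mean ± SD.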

The subject of data set [9] is 3T3-L1. Nature of the data set: Induction of adipogenesis in mouse 3T3L1 preadipocytes assessed as increase in intracellular triglyceride level at 10 uM treated every other day up to day 14 by AdipoRed staining based confocal microscopic method. The data set is classed as functional, cell-based. The essentials:
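3T3-L1 preadipocytes were grown to confluence plus 48 h. Differentiation was induced with 1.0 μM dexamethasone, 0.5 mM IBMX and 1.0 μg/mL insulin for 48 h, then insulin alone. Compound or 0.1% DMSO was added every other day to day 14. Cells were washed in KRP, stained with AdipoRed for 15 min in the dark, imaged confocally and read at Ex/Em 485/572 nm.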

In data set [10] the target is Voltage-gated inwardly rectifying potassium channel KCNH2 (Homo sapiens, UniProt Q12809). Nature of the data set: Inhibition of human ERG expressed in CHO cells by patch clamp assay. The data set is classed as cell-based.
Voltage-gated inwardly rectifying potassium channel KCNH2, sequence (Q12809 whole entry): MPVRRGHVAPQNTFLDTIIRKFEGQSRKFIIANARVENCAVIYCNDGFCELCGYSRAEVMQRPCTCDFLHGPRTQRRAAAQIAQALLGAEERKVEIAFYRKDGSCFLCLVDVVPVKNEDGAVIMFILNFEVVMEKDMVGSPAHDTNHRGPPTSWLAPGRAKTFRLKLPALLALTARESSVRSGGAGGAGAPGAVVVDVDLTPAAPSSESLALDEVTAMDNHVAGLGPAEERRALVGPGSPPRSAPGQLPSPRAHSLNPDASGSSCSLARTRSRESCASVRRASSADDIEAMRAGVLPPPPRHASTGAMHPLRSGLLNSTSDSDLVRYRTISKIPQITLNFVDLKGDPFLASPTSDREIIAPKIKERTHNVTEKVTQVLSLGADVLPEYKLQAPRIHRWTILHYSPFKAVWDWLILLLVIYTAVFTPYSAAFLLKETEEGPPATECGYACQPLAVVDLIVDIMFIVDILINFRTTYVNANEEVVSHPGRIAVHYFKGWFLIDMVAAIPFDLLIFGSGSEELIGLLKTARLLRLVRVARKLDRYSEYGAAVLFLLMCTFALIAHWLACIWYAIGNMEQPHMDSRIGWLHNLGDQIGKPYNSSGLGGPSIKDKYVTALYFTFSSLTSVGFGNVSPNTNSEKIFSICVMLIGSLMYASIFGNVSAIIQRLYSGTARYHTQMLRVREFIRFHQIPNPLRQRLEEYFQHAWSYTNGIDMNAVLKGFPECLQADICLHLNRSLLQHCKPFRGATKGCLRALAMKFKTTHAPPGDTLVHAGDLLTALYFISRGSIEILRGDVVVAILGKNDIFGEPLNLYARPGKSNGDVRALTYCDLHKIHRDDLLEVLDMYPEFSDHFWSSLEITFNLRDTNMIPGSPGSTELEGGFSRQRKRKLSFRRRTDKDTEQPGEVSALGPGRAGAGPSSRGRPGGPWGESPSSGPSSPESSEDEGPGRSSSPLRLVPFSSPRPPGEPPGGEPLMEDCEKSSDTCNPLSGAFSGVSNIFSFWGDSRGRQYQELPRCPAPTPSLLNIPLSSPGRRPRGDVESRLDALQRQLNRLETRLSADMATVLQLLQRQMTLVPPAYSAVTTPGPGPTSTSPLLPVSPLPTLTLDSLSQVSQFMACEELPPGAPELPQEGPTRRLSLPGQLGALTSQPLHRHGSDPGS
In data set [11] the target is T1, hERG (KCNH2). The data set can be described thus: Inhibition of human ERG expressed in CHO cells at 40 uM by patch clamp assay relative to control. The data set is classed as cell-based. The conditions noted are these: CHO cells that express hERG.
The test system of data set [12] is Platelet. Nature of the data set: Antiplatelet activity in platelet rich plasma (unknown origin) assessed as inhibition of ADP-induced platelet aggregation. It is filed as functional, cell-based.
Data set [13] concerns the target T2, Aquaporin-2 (Homo sapiens, UniProt P41181).
T2 sequence (P41181 whole entry): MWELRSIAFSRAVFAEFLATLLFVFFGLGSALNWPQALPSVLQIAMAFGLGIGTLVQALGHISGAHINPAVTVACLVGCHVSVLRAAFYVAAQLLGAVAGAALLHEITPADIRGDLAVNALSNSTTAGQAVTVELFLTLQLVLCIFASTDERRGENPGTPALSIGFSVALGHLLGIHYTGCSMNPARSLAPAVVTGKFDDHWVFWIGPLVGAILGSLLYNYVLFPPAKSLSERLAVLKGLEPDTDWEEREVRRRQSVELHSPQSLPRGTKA
The data set can be described thus: Induction of membrane translocation of biotinylated human AQP2 expressed in rat IMCD cells at 10 to 50 uM after 30 mins by Western blot analysis. The data set is classed as cell-based. The conditions noted are these: 0.5 h. The essentials:
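Human AQP2-transfected primary rat IMCD cells were treated for 30 min. Surface proteins were biotinylated with sulfo-NHS-LC-biotin (3 mg/mL, 60 min, 4 °C), then cells lysed in 1% NP-40 and pulled down overnight on streptavidin beads. Biotinylated and total AQP2 (30 μg/lane) were blotted with anti-AQP2 and quantified by densitometry as the biotinylated/total ratio. Three experiments, mean ± SD.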

Data set [14] can be described thus: Toxicity in spontaneous db/db BKS.Cg-Dock7m +/+ Leprdb/J mouse assessed as body weight gain at 27 umol/kg, po administered as daily dose via gavage treated for 18 days measured post last dose (reference value: 5.6 +/- 2.1 g). The data set is classed as organism-based. Particulars: in vivo, 432 h.
Data set [15] deals with T2, Aquaporin-2. The data set can be described thus: Induction of membrane translocation of biotinylated human AQP2 expressed in rat IMCD cells at 10 to 50 uM after 30 mins by FITC-staining based confocal fluorescence microscopic analysis. The data set is classed as cell-based. The conditions noted are these: 0.5 h. A digest of the protocol: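 Primary SD rat IMCD cells, day 5, were transfected with a human AQP2 plasmid (5 h, serum-free) and cultured 48 h. They were treated for 30 min, with 0.1% DMSO as vehicle and forskolin 100 μM as reference. Cells were fixed in paraformaldehyde, permeabilized with Triton X-100 and quenched with H2O2/methanol. They were stained with FITC-anti-AQP2 and imaged by confocal microscopy.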

Data set [16] has as its system 3T3-L1. Nature of the data set: Induction of insulin-stimulated 2-NBDG uptake in TNF-alpha-induced insulin resistant mouse 3T3L1 cells at 10 uM preincubated for 48 hrs followed by 2-NBDG addition measured after 30 mins in presence of insulin by fluorescence assay. It is filed as functional, cell-based. A digest of the protocol:
as §1

Data set [17] deals with T1, hERG (KCNH2). The data set can be described thus: Inhibition of human ERG expressed in CHO cells at 1.25 uM by patch clamp assay relative to control. The data set is classed as cell-based. The conditions noted are these: CHO cells that express hERG.
Data set [18] can be described thus: Toxicity in po dosed ICR mouse administered as single dose via gavage treated on day 1 and measured daily up to 14 days. The data set is classed as organism-based. Particulars: in vivo. A digest of the protocol:
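Mice of both sexes, 7 weeks old, were randomized and given one oral gavage dose on day 1. Dose levels were 500, 1000, 2000, 3000, 4000 or 5000 mg/kg, or 2000, 4000 and 5000 mg/kg, with n = 10 per group. Behaviour, health and mortality were checked daily for 14 days, and total deaths were counted on day 14. LD50 was calculated with 95% confidence limits.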

The subject of data set [19] is Platelet. The data set can be described thus: Antiplatelet activity in platelet rich plasma (unknown origin) assessed as inhibition of arachidonic acid-induced platelet aggregation at 1 mM relative to control. The data set is classed as functional.
Data set [20] deals with Platelet. The data set can be described thus: Antiplatelet activity in platelet rich plasma (unknown origin) assessed as inhibition of arachidonic acid-induced platelet aggregation at 16 mM relative to control. The data set is classed as functional.
The test system of data set [21] is 3T3-L1. The data set can be described thus: Induction of nitric oxide production in TNF-alpha-induced insulin resistant mouse 3T3L1 cells at 10 uM after 0.5 to 6 hrs by DAF-FM-2DA dye based fluorescence assay. It is filed as functional, cell-based. A digest of the protocol:
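Insulin-resistant 3T3-L1 adipocytes (TNF-α 4 ng/mL, 4 days) were treated for varying times, with or without 20 μM C-PTIO. Vehicle was DMSO 0.1% or NaOH 10 μM. Cells were washed in KRP, loaded with 10 μM DAF-FM-2DA in pH 7.4 PBS at 37 °C for 30 min, and read at Ex/Em 485/515 nm. Three experiments.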

T1 sequence (Q12809 whole entry): as the sequence (Q12809 whole entry) above

With `CCN(CC)/[N+]([O-])=N/OCOC(=O)/C=C/c1ccc(OC(=O)OCN2C(=O)SC(Cc3ccc(OCCN(C)c4ccccn4)cc3)C2=O)c(OC)c1` (stereo not drawn), in data set [1], the inhibition at 20 µM stood at 26.2%. For the same compound, the Activity was 47.8% in [2], “Not Active” in [13], 3.4 g in data set [14] and “Not Active” in data set [15]. In [3], this compound showed an inhibition at 5 µM of 14.5%. The IC50 was 700 µM in [4], greater than 40 µM in data set [10] and 2100 µM in data set [12]. For the same compound, the outcome in data set [5], in data set [9] and in data set [16] was Active. Moreover, the inhibition at 10 µM in [6] worked out at 18%. In data set [7], this compound registered an inhibition at 2.5 µM of 10.8%. In addition, the EC50 in data set [8] was 1.08 µM. In addition, in [11], the inhibition at 40 µM was 39.5%. In addition, the inhibition at 1.25 µM in [17] was 9.06%. This compound came in with a 50% lethal dose (LD50) at 336 h in data set [18] greater than 5000 mg/kg.

With `CN(CCOc1ccc(CC2SC(=O)NC2=O)cc1)c1ccccn1` (stereo not drawn) [ROSIGLITAZONE], testing at 20 µM in data set [1] gave an inhibition of 42.5%. Moreover, the Activity is on record as 11.8% in data set [2], “Active” in data set [13], 6.6 g in [14] and “Active” in data set [15]. Also, in data set [19], the inhibition at 1000 µM worked out at 14.8%. The compound also registered an inhibition at 5 µM in data set [3] of 23.3%. Besides, the values for the IC50 in [4], in [10] and in [12] were 6400 µM, 29.5 µM and 5700 µM, respectively. Moreover, the inhibition at 16000 µM in [20] is 67.2%. Further, the inhibition at 10 µM in data set [6] turned out to be 30.1%. The same compound returned an inhibition at 2.5 µM in data set [7] of 17.3%. The concentration for a half-maximal effect (EC50) in [8] worked out at 1.72 µM. For the same compound, the result in data set [9] and in [16] was Active. The compound also registered an inhibition at 40 µM in data set [11] of 57.9%. Further, the inhibition at 1.25 µM in data set [17] was 9.38%. The same compound gave an LD50 at 336 h in [18] of 2580 mg/kg. Further, the result in data set [21] was inactive.

The record behind these values is ChEMBL document CHEMBL4325910, “Design and synthesis of rosiglitazone-ferulic acid-nitric oxide donor trihybrids for improving glucose tolerance” (Eur J Med Chem, 2019).
